Our source for the inhibition, Activity and IC50 values is ChEMBL document CHEMBL1955833, “Wnt inhibition correlates with human embryonic stem cell cardiomyogenesis: a structure-activity relationship study based on inhibitors for the Wnt response” (J Med Chem, 2012).

One may read the inhibition as the relative decrease from the control value, in per cent. In general, IC50 refers to the concentration that inhibits the measured activity by half. The low end stands for higher potency, the high end for lower potency.

Data set [1] is described as follows: Inhibition of beta-catenin-dependent canonical Wnt3A pathway in human HEK293T cells at 1 uM by luciferase reporter gene assay. The conditions noted are these: HEK-293T. It is filed as cell-based. The gist of the method: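 HEK293T cells transiently co-transfected with Super(8x)TOPflash (TCF-firefly luciferase), TK-Renilla luciferase for normalization, and a Wnt3A-expressing vector to activate the pathway. Compounds tested at a single concentration of 1 μM, alongside untreated and DMSO vehicle controls. Firefly signal normalized to Renilla.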
A general note: A reporter such as luciferase makes a cellular process visible.

For data set [2], the system named is H9. In words: Cardiogenic activity in human H9 cells after 14 days by MYH6-mCherry reporter gene assay relative to 4-[(1R,2S,6R,7S)-3,5-dioxo-4-azatricyclo[5.2.1.0~2,6~]dec-8-en-4-yl]-N-quinolin-8-ylbenzamide. It counts as functional. The gist of the method: (§1)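 hESC embryoid bodies grown to day 4, dissociated to single cells and plated in 384-well format with serial compound dilutions. At day 10 switched to serum-free medium with T3. At day 14 moved to PBS and imaged for red fluorescence. Total area and intensity of the MYH6-mCherry reporter were quantified per well and expressed as percent cardiogenesis, with the reference set to 100% at its maximum.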

The nature of data set [3]: Inhibition of beta-catenin-dependent canonical Wnt3 pathway in human HEK293T cells by luciferase reporter gene assay. It counts as cell-based. The conditions noted are these: HEK-293T.
In data set [4] the test system is HEK-293T. Nature of the data set: Inhibition of human recombinant TGFbeta2-induced Smad signaling in HEK293T cells at 0.01 to 5 uM by luciferase reporter gene assay. It counts as cell-based. In short, it runs like this:
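HEK293T cells carrying a SMAD response element reporter were stimulated with human recombinant TGFβ2. Compounds were incubated at 0.01, 0.1, 1 and 5 μM. Percent inhibition of the SMAD response was calculated relative to DMSO vehicle controls.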

In data set [5] the test system is H9. In words: Cardiogenic activity in human H9 cells at < 0.15 uM after 14 days by MYH6-mCherry reporter gene assay relative to 4-[(1R,2S,6R,7S)-3,5-dioxo-4-azatricyclo[5.2.1.0~2,6~]dec-8-en-4-yl]-N-quinolin-8-ylbenzamide. It is filed as functional, cell-based. In short, it runs like this: as §1
Data set [6] deals with HEK-293T. In words: Cytotoxicity against human HEK293T cells at 0.2 to 20 uM after 24 hrs by alamar blue assay. It is filed as cell-based. Background: Alamar Blue is a resazurin reagent that responds to reducing activity.

Active and inactive are the calls of the source. The calls are words filed in the database; no cut-off is given here.

`COc1cc(Br)ccc1NC(=O)[C@H]1CC[C@H](N2C(=O)[C@@H]3[C@@H]4CC[C@@H](C4)[C@@H]3C2=O)CC1`: the inhibition was 82% in data set [1] and under 20% in the data set with HEK-293T [4]. Besides, the figures for the Activity entry in the data set on H9 [2] and in the data set on H9 [2] (record 2) were “Dose-dependent effect” and 20%, respectively. The same molecule returned an IC50 in data set [3] of 0.037 µM.

On to `O=C(Nc1cccc2cccnc12)c1cccc(N2C(=O)[C@@H]3[C@@H]4CC[C@@H](C4)[C@@H]3C2=O)c1`, for which the inhibition in data set [1] was found to be 0%.

`O=C1[C@@H]2[C@@H]3CC[C@@H](C3)[C@@H]2C(=O)N1c1ccc2c(c1)C(=O)N(c1cccc3cccnc13)C2=O` returned an inhibition in data set [1] of 15%.

In data set [1], `CC(=O)c1ccccc1NC(=O)[C@H]1CC[C@@H](N2C(=O)[C@@H]3[C@@H]4CC[C@@H](C4)[C@@H]3C2=O)CC1` returned an inhibition of 91%. Also, the Activity entry in the data set with H9 [2] was “Dose-dependent effect”; in the data set with H9 [2] (record 2) it was 72%. In addition, in data set [3], the IC50 stood at 0.023 µM.

In data set [1], `O=C(Nc1cccc2cccnc12)c1ccc(N2C(=O)[C@@H]3[C@@H]4CC[C@@H](C4)[C@@H]3C2=O)o1` had an inhibition of 0%.

For the molecule `O=C(Nc1cccc2cccnc12)c1ccc(N2C(=O)[C@@H]3[C@H](C2=O)[C@@H]2C=C[C@H]3CC2)cc1`, the inhibition in data set [1] came to 83%. In data set [3], this molecule returned a concentration for half-maximal inhibition (IC50) of 0.412 µM.

Take `O=C1[C@@H]2[C@@H]3CC[C@@H](C3)[C@@H]2C(=O)N1[C@H]1CC[C@H](C(=O)Nc2ccccc2O)CC1`: the inhibition in data set [1] came to 76%. Inhibition in data set [3] was half-maximal at 0.484 µM (IC50).

Consider `O=C1[C@@H]2[C@@H]3CC[C@@H](C3)[C@@H]2C(=O)N1[C@H]1CC[C@H](C(=O)Nc2cccc3cnccc23)CC1`, for which, in data set [1], the inhibition amounted to 87%. The molecule further displayed an IC50 in data set [3] of 0.161 µM.

For `O=C1[C@@H]2[C@@H]3CC[C@@H](C3)[C@@H]2C(=O)N1[C@H]1CC[C@H](C(=O)Nc2cccc3cccnc23)CC1`, the outcome in the data set on H9 [5] was Active. Further, the inhibition in data set [1] was 89%; in the data set with HEK-293T [4] it was under 20%. Also, in the data set with H9 [2], the Activity is 145%. This molecule also displayed a half-inhibitory concentration (IC50) in data set [3] of 0.004 µM.

In data set [1], `COC(=O)c1ccccc1NC(=O)[C@H]1CC[C@H](N2C(=O)[C@@H]3[C@@H]4CC[C@@H](C4)[C@@H]3C2=O)CC1` displayed an inhibition of 86%. The Activity entry with H9 [2] is “Dose-dependent effect”; with H9 [2] (record 2), 38%. The IC50 in data set [3] was 0.067 µM.

Molecule `O=C(Nc1cccc2cccnc12)c1ccc(N2C(=O)C3C(C2=O)[C@H]2CC[C@@H]3O2)cc1` (some centres undefined) yielded an inhibition in data set [1] of 49%. In the data set with H9 [2], this molecule showed an Activity of 2%. The same molecule showed an IC50 in data set [3] of 0.605 µM.

On to `O=C1[C@@H]2[C@@H]3CC[C@@H](C3)[C@@H]2C(=O)N1[C@H]1CC[C@H](C(=O)Nc2nccc3ccccc23)CC1`, for which the inhibition in data set [1] was found to be 88%. Besides, the values for the Activity entry in the data set on H9 [2] and in the data set on H9 [2] (record 2) were “Dose-dependent effect” and 84%, respectively. In data set [3], this molecule yielded a half-inhibitory concentration (IC50) of 0.095 µM.

As to `O=C1c2ccccc2-c2cccc(NC(=O)[C@H]3CC[C@H](N4C(=O)[C@@H]5[C@@H]6CC[C@@H](C6)[C@@H]5C4=O)CC3)c21`, the inhibition in data set [1] was found to be 88%. In addition, the values for the Activity entry in the data set on H9 [2] and with H9 [2] (record 2) were “Dose-dependent effect” and 104%, respectively. The molecule further yielded an IC50 in data set [3] of 0.194 µM.

As to `O=C(Nc1ccccc1O)c1ccc(N2C(=O)[C@@H]3[C@@H]4CC[C@@H](C4)[C@@H]3C2=O)cc1`, the inhibition in data set [1] was determined as 33%.

Regarding `COc1ccccc1NC(=O)c1ccc(N2C(=O)[C@@H]3[C@@H]4CC[C@@H](C4)[C@@H]3C2=O)cc1`, in data set [1], the inhibition stood at 84%. This molecule gave an Activity with H9 [2] of 8%. Also, the IC50 in data set [3] worked out at 0.215 µM.

The molecule `CCOc1ccccc1NC(=O)[C@H]1CC[C@H](N2C(=O)[C@@H]3[C@@H]4CC[C@@H](C4)[C@@H]3C2=O)CC1` gave an inhibition in data set [1] of 78%. In data set [3], this molecule registered an IC50 of 0.19 µM.

Regarding `CN(C)c1ccc(NC(=O)c2ccc(N3C(=O)[C@@H]4[C@@H]5CC[C@@H](C5)[C@@H]4C3=O)cc2)cc1`, in data set [1], the inhibition turned out to be 25%.

Molecule `O=C(Nc1cccc2cccnc12)c1ccc(N2C(=O)[C@@H]3[C@@H]4CC[C@@H](C4)[C@@H]3C2=O)cc1` showed an inhibition in data set [1] of 93%. In addition, the results for the Activity entry in the data set with H9 [2] and in the data set on H9 [2] (record 2) were “Dose-dependent effect” and 75%, respectively. In data set [3], this molecule yielded a 50% inhibitory concentration (IC50) of 0.024 µM.

`CC(=O)c1ccc(NC(=O)[C@H]2CC[C@H](N3C(=O)[C@@H]4[C@@H]5CC[C@@H](C5)[C@@H]4C3=O)CC2)cn1`: the inhibition is 56% in data set [1] and under 20% in the data set with HEK-293T [4]. This molecule yielded an Activity in the data set on H9 [2] of 3%. The same molecule yielded an IC50 in data set [3] of 0.59 µM.

For the molecule `CC(=O)c1ncccc1NC(=O)[C@H]1CC[C@H](N2C(=O)[C@@H]3[C@@H]4CC[C@@H](C4)[C@@H]3C2=O)CC1`, the result in the data set with H9 [5] was Active. In addition, the inhibition in data set [1] was 79%; with HEK-293T [4], under 20%. Moreover, the Activity in the data set on H9 [2] is on record as 145%. This molecule came in with an IC50 in data set [3] of 0.007 µM.

On to `O=C1[C@@H]2[C@@H]3CC[C@@H](C3)[C@@H]2C(=O)N1[C@H]1CC[C@@H](C(=O)Nc2cccc3cccnc23)CC1`, for which the inhibition in data set [1] came out at 90%. Besides, the Activity entry in the data set with H9 [2] was “Dose-dependent effect”; in the data set on H9 [2] (record 2), 65%. In data set [3], the IC50 was 0.057 µM.

Consider `N#Cc1ccc(NC(=O)c2ccc(N3C(=O)[C@@H]4[C@@H]5CC[C@@H](C5)[C@@H]4C3=O)cc2)cc1`, for which the inhibition in data set [1] was determined as 70%. The same molecule came in with an Activity in the data set on H9 [2] of 1%. The molecule further registered an IC50 in data set [3] of 0.317 µM.

In data set [1], `CC1[C@H]2CC[C@@H]1[C@@H]1C(=O)N(c3ccc(C(=O)Nc4cccc5cccnc45)cc3)C(=O)[C@@H]12` (some centres undefined) came in with an inhibition of 76%. Further, in data set [3], the IC50 worked out at 1.18 µM.

Consider `O=C1[C@@H]2[C@@H]3CC[C@@H](C3)[C@@H]2C(=O)N1[C@H]1CC[C@H](C(=O)Nc2cccnc2Cl)CC1`, for which, in data set [1], the inhibition is 13%. Also, the Activity result was “Dose-dependent effect” with H9 [2] and 56% with H9 [2] (record 2). Also, it took 0.169 µM to reach half-maximal inhibition in data set [3] (IC50).

With `CC(=O)c1ccc(NC(=O)c2ccc(N3C(=O)[C@@H]4[C@@H]5CC[C@@H](C5)[C@@H]4C3=O)cc2)cc1`, the inhibition in data set [1] stood at 41%.

The molecule `O=C1[C@@H]2[C@@H]3CC[C@@H](C3)[C@@H]2C(=O)N1[C@H]1CC[C@H](C(=O)Nc2cncc3ccccc23)CC1` registered an inhibition in data set [1] of 89%. In addition, the Activity entry in the data set on H9 [2] is “Dose-dependent effect”; in the data set with H9 [2] (record 2) it was 119%. This molecule also had an IC50 in data set [3] of 0.055 µM.

As to `COc1ccc(NC(=O)c2ccc(N3C(=O)[C@@H]4[C@@H]5CC[C@@H](C5)[C@@H]4C3=O)cc2)cc1`, in data set [1], the inhibition came out at 50%.

The molecule `O=C1[C@@H]2[C@@H]3CC[C@@H](C3)[C@@H]2C(=O)N1[C@H]1CC[C@H](C(=O)Nc2ccncc2)CC1` displayed an inhibition in data set [1] of 84%. For the same molecule, the Activity in the data set with H9 [2] came to 3%. The concentration for half-maximal inhibition (IC50) in data set [3] amounted to 0.08 µM.

In data set [1], `O=C1[C@@H]2[C@@H]3CC[C@@H](C3)[C@@H]2C(=O)N1[C@H]1CC[C@H](C(=O)Nc2cncc(O)c2)CC1` came in with an inhibition of 86%. Moreover, the Activity entry is “Dose-dependent effect” in the data set with H9 [2] and 61% with H9 [2] (record 2). In data set [3], this molecule yielded an IC50 of 0.152 µM.

In turn, `O=C1[C@@H]2[C@@H]3CC[C@@H](C3)[C@@H]2C(=O)N1c1ccc(CNc2cccc3cccnc23)cc1` displayed an inhibition in data set [1] of 45%.

In data set [1], `O=C(Nc1cccc2ccccc12)c1ccc(N2C(=O)[C@@H]3[C@@H]4CC[C@@H](C4)[C@@H]3C2=O)cc1` had an inhibition of 41%. The molecule also had an Activity in the data set with H9 [2] of 8%. In addition, half-maximal inhibition in data set [3] (IC50) was put at 1.59 µM.

As for `O=C(Nc1cccc2cccnc12)c1ccc(N2C(=O)[C@@H]3[C@H]4CC[C@H](CC4)[C@@H]3C2=O)cc1`, in data set [1], the inhibition came out at 87%. The molecule further returned an Activity in the data set with H9 [2] of 2%. In data set [3], this molecule had a half-maximal inhibitory concentration (IC50) of 0.314 µM.

The molecule `O=C1[C@@H]2[C@@H]3CC[C@@H](C3)[C@@H]2C(=O)N1[C@H]1CC[C@H](C(=O)Nc2ccccn2)CC1` yielded an inhibition in data set [1] of 82%. Moreover, in the data set on H9 [2], the Activity was 3%. In data set [3], this molecule displayed an IC50 of 0.109 µM.

In data set [1], `O=C1[C@@H]2[C@@H]3CC[C@@H](C3)[C@@H]2C(=O)N1[C@H]1CC[C@H](C(=O)Nc2ccnc3ccccc23)CC1` had an inhibition of 90%. In addition, the IC50 in data set [3] amounted to 0.109 µM.

Take `O=C1[C@@H]2[C@@H]3CC[C@@H](C3)[C@@H]2C(=O)N1[C@H]1CC[C@H](C(=O)Nc2cccc3ncccc23)CC1`: the inhibition in data set [1] came to 68%. For the same molecule, half-maximal inhibition in data set [3] (IC50) was put at 0.604 µM.

As for `Cc1cc(/C=C/c2ccc3cc(N(C)C)ccc3[n+]2C)c(C)n1-c1ccccc1`, in the data set with HEK-293T [6], the Activity result is on record as “Toxic”.
